Data reported in ChEMBL document CHEMBL1152541, “Staurosporine tethered peptide ligands that target cAMP-dependent protein kinase (PKA): optimization and selectivity profiling” (Bioorg Med Chem, 2009).
Blank lines part the entries; values can stand above or below the compound they belong to. *1 amine or outer side, *2 acyl side, *3 side chain or, on linkers, in order; H or OH if unused. Where a SMILES comes first, the peptide text is derived from it. Bridges are numbered along the chain shown (N, C = ends). [ ]: non-standard residue; d: D form. The star is where a group is joined. Staurosporine = CO[C@@H]1[C@H](N(C)*)C[C@H]2O[C@]1(C)n1c3ccccc3c3c4c(c5c6ccccc6n2c5c31)C(=O)NC4; Suc = O=C(CCC(=O)[*:2])[*:1]; Dap = NC[C@H](N)C(=O)O; βAla = NCCC(=O)O

Assays:
[1] = molecular target: Cyclin-dependent kinase 16 (Homo sapiens) (UniProt Q00536); experiment: Binding affinity to human PCTK1 at 500 nM by cell-based competition binding assay relative to control in presence of DTT
[2] = molecular target: Serine/threonine-protein kinase PLK1 (Homo sapiens) (UniProt P53350); experiment: Binding affinity to human PLK1 at 500 nM by cell-based competition binding assay relative to control in presence of DTT
[3] = molecular target: Atypical kinase COQ8A, mitochondrial (Homo sapiens) (UniProt Q8NI60); experiment: Binding affinity to human ADCK3 at 200 nM by cell-based competition binding assay relative to control in presence of DTT
Summary of the method: (§1)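 Kinase binding profiling ran on a commercial (Ambit) competitive binding screen against a panel of 90 kinases. The screen used reducing conditions with 7.5 mM DTT. To withstand the DTT, the bivalent ligand was tested as its amide isostere, with the disulfide replaced. A staurosporine derivative carrying a 3 β-alanine linker was run as the reference compound.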

[4] = molecular target: Serine/threonine-protein kinase PAK 1 (Homo sapiens) (UniProt Q13153); experiment: Binding affinity to human PAK1 at 200 nM by cell-based competition binding assay relative to control in presence of DTT
[5] = molecular target: Receptor tyrosine-protein kinase erbB-4 (Homo sapiens) (UniProt Q15303); experiment: Binding affinity to human ERBB4 at 200 nM by cell-based competition binding assay relative to control in presence of DTT
Summary of the method: (§2)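 Commercial (Ambit) competitive kinase-binding panel of 90 kinases measured the binding profile. Run under reducing conditions of 7.5 mM DTT. Binding is expressed relative to control.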

[6] = molecular target: T1, Tyrosine-protein kinase ZAP-70 (Homo sapiens) (UniProt P43403); experiment: Binding affinity to human ZAP70 at 200 nM by cell-based competition binding assay relative to control in presence of DTT
T1 sequence (whole entry): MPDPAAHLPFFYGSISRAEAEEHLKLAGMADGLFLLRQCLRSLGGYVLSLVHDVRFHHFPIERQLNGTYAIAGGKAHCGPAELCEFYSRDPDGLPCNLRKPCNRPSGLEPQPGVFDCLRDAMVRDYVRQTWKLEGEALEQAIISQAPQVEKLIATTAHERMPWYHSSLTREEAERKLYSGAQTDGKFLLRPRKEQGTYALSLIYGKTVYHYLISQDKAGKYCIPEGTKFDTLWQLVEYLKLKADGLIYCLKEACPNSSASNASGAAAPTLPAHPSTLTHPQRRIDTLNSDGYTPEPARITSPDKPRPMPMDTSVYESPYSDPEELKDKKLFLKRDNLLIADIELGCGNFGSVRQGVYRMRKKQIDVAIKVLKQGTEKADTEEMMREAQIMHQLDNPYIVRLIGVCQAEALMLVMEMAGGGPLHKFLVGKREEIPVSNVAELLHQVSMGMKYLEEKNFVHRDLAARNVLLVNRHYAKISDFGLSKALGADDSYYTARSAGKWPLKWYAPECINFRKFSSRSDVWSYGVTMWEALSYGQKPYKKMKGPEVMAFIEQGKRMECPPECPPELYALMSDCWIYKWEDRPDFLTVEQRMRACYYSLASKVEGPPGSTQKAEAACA

[7] = molecular target: Mitogen-activated protein kinase kinase kinase 4 (Homo sapiens) (UniProt Q9Y6R4); experiment: Binding affinity to human MAP3K4 at 200 nM by cell-based competition binding assay relative to control in presence of DTT
Summary of the method: (§3)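 Competition binding screen (Ambit) across a panel of 90 kinases, scoring test ligand displacement of each kinase's binding relative to control. The screen ran under reducing conditions with 7.5 mM DTT.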

[8] = molecular target: Serine/threonine-protein kinase PAK 4 (Homo sapiens) (UniProt O96013); experiment: Binding affinity to human PAK4 at 200 nM by cell-based competition binding assay relative to control in presence of DTT
[9] = molecular target: Dual specificity mitogen-activated protein kinase kinase 1 (Homo sapiens) (UniProt Q02750); experiment: Binding affinity to human MEK1 at 200 nM by cell-based competition binding assay relative to control in presence of DTT
Summary of the method: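 Kinase binding profile from a commercial panel of 90 kinases, run as a competitive binding assay. The panel was screened under reducing conditions of 7.5 mM DTT. Signal was compared with the untreated control.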

[10] = molecular target: Serine/threonine-protein kinase pim-2 (Homo sapiens) (UniProt Q9P1W9); experiment: Binding affinity to human PIM2 at 50 nM by cell-based competition binding assay relative to control in presence of DTT
[11] = molecular target: T2, TGF-beta receptor type-1 (Homo sapiens) (UniProt P36897); experiment: Binding affinity to human TGFBR1 at 50 nM by cell-based competition binding assay relative to control in presence of DTT
T2 sequence (whole entry): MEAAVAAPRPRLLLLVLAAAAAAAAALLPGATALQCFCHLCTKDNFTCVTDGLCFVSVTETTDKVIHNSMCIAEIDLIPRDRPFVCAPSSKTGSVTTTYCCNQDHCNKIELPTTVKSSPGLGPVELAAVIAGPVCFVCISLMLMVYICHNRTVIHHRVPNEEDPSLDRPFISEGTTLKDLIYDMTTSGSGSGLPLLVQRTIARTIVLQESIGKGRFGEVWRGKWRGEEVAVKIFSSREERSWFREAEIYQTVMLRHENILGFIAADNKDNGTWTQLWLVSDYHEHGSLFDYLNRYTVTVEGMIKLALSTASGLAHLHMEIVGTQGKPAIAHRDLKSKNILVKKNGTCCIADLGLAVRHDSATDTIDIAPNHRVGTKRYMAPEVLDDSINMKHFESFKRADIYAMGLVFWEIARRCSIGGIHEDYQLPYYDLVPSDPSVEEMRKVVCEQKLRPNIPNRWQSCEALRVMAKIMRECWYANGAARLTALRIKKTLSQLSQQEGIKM

[12] = molecular target: Mast/stem cell growth factor receptor Kit (Homo sapiens) (UniProt P10721); experiment: Binding affinity to human KIT at 50 nM by cell-based competition binding assay relative to control in presence of DTT; summary of the method: as §3
[13] = molecular target: RAC-alpha serine/threonine-protein kinase (Homo sapiens) (UniProt P31749); experiment: Binding affinity to human AKT1 at 50 nM by cell-based competition binding assay relative to control in presence of DTT; summary of the method: as §1
[14] = molecular target: cAMP-dependent protein kinase catalytic subunit alpha (Homo sapiens) (UniProt P17612); experiment: Binding affinity to human PKACalpha at 50 nM by cell-based competition binding assay relative to control in presence of DTT
[15] = molecular target: Tyrosine-protein kinase receptor UFO (Homo sapiens) (UniProt P30530); experiment: Binding affinity to human AXL at 50 nM by cell-based competition binding assay relative to control in presence of DTT; summary of the method: as §1
[16] = molecular target: Serine/threonine-protein kinase PAK 4 (Homo sapiens) (UniProt O96013); experiment: Binding affinity to human PAK4 at 50 nM by cell-based competition binding assay relative to control in presence of DTT
[17] = test system: Epidermal growth factor receptor (Homo sapiens), P00533 [L858R]; experiment: Binding affinity to human EGFR L858R mutant at 50 nM by cell-based competition binding assay relative to control in presence of DTT; summary of the method: as §2

Chain of Serine/threonine-protein kinase PAK 4 (Homo sapiens) (O96013 whole entry, looked up): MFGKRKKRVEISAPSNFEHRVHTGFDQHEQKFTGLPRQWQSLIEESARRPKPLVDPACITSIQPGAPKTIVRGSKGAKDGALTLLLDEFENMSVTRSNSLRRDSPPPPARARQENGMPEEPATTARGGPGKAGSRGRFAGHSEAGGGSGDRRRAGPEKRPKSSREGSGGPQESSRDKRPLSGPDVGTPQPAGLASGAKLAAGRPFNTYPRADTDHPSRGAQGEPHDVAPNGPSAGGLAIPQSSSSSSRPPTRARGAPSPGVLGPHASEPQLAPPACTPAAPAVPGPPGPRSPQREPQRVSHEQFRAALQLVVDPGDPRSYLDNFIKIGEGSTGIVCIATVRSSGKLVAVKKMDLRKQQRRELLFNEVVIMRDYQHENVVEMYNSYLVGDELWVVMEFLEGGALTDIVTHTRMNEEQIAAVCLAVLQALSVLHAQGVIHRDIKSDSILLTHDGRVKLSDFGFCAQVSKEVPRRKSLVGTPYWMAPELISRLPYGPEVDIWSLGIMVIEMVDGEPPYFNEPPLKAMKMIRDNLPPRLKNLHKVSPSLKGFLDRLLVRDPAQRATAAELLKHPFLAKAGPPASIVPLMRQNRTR
Chain of Serine/threonine-protein kinase PLK1 (Homo sapiens) (P53350 whole entry): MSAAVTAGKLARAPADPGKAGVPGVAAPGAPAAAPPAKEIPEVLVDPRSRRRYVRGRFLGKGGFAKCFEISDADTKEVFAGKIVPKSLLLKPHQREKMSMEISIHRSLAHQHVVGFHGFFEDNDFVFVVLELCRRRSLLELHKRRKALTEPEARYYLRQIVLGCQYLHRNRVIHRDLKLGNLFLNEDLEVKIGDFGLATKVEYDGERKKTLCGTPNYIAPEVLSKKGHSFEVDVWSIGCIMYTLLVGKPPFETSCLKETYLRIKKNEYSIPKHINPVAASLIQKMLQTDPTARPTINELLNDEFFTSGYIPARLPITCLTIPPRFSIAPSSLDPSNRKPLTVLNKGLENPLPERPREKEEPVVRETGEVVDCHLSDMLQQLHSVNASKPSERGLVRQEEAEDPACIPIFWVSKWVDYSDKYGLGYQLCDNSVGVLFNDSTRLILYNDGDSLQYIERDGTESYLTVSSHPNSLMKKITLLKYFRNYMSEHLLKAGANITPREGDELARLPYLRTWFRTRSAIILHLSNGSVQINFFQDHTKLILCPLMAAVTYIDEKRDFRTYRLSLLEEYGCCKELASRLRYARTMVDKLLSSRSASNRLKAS
Chain of Atypical kinase COQ8A, mitochondrial (Homo sapiens) (Q8NI60 163-647 limits assumed): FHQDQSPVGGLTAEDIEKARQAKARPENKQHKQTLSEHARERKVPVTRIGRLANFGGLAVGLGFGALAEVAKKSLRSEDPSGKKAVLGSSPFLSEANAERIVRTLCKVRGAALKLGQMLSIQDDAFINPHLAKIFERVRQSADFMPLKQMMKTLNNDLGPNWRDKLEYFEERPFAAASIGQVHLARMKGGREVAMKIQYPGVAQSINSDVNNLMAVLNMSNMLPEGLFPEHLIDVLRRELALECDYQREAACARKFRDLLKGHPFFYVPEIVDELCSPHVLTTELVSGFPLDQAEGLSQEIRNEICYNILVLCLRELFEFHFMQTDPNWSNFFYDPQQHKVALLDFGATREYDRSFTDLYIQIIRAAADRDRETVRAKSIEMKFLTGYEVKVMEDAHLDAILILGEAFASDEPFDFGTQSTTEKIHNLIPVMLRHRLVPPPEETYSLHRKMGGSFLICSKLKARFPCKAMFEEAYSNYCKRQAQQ
Chain of Tyrosine-protein kinase receptor UFO (Homo sapiens) (P30530 whole entry): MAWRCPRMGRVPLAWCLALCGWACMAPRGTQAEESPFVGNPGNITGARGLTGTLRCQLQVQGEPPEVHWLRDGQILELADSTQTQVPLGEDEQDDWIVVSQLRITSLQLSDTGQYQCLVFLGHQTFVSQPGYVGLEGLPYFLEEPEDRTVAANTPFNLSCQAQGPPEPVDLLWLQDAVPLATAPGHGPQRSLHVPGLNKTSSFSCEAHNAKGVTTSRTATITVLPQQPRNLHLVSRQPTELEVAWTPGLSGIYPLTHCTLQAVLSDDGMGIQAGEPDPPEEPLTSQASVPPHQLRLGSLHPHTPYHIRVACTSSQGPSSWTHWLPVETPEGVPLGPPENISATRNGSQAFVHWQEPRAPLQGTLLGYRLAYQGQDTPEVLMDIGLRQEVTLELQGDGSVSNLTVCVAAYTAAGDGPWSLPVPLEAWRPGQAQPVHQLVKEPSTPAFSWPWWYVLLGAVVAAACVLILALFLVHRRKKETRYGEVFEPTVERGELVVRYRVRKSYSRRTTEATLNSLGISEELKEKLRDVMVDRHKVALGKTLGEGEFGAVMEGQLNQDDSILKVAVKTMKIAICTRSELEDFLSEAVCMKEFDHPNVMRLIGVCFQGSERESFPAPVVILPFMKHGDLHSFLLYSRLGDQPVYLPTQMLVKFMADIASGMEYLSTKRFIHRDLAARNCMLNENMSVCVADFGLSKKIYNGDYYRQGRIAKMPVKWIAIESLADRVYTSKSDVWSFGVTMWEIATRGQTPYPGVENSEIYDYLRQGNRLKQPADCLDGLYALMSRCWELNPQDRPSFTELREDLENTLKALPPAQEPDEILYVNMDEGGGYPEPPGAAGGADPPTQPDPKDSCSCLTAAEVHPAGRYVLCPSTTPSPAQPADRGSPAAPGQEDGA
Chain of Dual specificity mitogen-activated protein kinase kinase 1 (Homo sapiens) (Q02750 whole entry): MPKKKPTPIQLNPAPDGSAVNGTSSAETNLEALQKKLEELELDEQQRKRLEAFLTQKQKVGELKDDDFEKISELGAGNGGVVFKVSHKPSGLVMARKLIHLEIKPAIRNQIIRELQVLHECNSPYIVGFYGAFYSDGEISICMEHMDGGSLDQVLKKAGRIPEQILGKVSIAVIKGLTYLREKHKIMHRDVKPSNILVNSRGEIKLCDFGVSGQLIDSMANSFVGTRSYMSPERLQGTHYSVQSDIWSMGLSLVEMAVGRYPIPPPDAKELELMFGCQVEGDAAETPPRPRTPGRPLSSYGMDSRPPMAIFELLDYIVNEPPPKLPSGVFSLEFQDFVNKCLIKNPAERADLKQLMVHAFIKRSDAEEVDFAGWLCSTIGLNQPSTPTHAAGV
Chain of RAC-alpha serine/threonine-protein kinase (Homo sapiens) (P31749 whole entry): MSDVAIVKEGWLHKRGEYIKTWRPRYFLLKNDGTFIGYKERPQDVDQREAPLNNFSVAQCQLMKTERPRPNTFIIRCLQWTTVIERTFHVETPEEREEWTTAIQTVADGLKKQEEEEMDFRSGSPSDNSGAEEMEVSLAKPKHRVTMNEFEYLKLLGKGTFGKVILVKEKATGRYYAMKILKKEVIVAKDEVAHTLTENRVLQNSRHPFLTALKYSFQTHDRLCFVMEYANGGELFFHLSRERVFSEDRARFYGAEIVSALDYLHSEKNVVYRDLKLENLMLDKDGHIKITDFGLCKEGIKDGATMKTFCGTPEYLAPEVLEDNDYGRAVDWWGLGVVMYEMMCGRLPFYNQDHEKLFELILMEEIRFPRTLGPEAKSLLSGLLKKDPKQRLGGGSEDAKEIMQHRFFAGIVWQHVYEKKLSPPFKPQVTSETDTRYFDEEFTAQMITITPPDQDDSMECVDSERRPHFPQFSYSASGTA
Chain of Serine/threonine-protein kinase PAK 1 (Homo sapiens) (Q13153 whole entry): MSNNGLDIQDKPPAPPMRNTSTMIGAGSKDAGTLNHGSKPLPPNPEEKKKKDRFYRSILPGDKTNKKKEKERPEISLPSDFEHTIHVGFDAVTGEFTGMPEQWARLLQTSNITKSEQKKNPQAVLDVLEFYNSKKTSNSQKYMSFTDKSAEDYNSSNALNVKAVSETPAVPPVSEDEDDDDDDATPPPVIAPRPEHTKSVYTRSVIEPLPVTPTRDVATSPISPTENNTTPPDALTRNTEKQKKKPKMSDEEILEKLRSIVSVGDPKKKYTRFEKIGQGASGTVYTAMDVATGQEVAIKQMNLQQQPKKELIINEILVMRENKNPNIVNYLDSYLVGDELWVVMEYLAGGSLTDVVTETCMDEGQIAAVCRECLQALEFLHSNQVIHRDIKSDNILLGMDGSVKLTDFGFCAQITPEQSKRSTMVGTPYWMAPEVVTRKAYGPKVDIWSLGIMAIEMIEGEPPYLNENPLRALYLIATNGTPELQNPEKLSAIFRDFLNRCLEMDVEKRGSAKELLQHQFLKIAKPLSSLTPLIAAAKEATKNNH
Chain of Mast/stem cell growth factor receptor Kit (Homo sapiens) (P10721 whole entry): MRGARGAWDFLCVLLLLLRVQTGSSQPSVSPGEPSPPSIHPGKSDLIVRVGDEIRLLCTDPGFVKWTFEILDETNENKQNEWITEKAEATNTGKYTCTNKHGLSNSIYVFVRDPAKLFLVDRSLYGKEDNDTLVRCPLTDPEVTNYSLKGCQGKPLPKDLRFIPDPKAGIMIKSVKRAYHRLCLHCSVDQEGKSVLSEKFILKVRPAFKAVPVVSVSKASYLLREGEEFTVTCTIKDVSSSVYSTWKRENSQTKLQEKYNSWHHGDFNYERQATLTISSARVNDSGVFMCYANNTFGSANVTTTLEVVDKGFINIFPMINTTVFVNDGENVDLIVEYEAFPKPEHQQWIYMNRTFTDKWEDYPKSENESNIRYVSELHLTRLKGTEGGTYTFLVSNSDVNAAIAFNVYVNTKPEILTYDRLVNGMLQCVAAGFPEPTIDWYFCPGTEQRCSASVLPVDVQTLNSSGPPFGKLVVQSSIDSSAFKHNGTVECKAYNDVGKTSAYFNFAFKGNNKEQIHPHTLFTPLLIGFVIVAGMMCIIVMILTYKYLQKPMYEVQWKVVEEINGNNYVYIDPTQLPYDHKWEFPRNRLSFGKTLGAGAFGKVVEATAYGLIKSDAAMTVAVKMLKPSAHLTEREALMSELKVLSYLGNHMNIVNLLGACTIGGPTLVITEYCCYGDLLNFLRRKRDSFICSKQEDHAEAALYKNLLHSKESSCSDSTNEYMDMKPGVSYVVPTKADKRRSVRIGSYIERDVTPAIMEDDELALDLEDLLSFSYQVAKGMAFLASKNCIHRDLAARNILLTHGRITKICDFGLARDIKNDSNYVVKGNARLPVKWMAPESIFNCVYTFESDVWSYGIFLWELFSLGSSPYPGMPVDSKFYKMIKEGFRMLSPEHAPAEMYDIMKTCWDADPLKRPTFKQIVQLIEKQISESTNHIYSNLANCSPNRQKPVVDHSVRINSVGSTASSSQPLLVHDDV

Activity [1]: 75%
Activity [2]: 85%
SMILES: CO[C@@H]1[C@H](N(C)C(=O)CCC(=O)NCCC(=O)NCCC(=O)NCCC(N)=O)C[C@H]2O[C@]1(C)n1c3ccccc3c3c4c(c5c6ccccc6n2c5c31)C(=O)NC4

Activity [3]: 96%
Activity [4]: 14%
Activity [5]: 100%
Activity [6]: 16%
Activity [7]: 94%
Activity [8]: 40%
Activity [9]: 100%
SMILES: CO[C@@H]1[C@H](N(C)C(=O)CCC(=O)NCCC(=O)NCCC(=O)NCCC(=O)NCCC(=O)NCCC(=O)NCCC(=O)NCCC(=O)N[C@H]2CSSC[C@@H](C(=O)NCC(N)=O)NC(=O)CNC(=O)[C@H](Cc3ccccc3)NC(=O)[C@H](C(C)C)NC(=O)[C@H](CCCNC(=N)N)NC(=O)[C@H](Cc3ccccc3)NC(=O)[C@H](C(C)C)NC2=O)C[C@H]2O[C@]1(C)n1c3ccccc3c3c4c(c5c6ccccc6n2c5c31)C(=O)NC4 ({Staurosporine-Suc-βAla-βAla-βAla-βAla-βAla-βAla-βAla}-CVFRVFGCG-NH2; disulfide 1-8)

Activity [10]: 100%
Activity [11]: 100%
Activity [12]: 85%
Activity [13]: 100%
Activity [14]: 10%
Activity [15]: 81%
Activity [16]: 90%
Activity [17]: 100%
SMILES: CO[C@@H]1[C@H](N(C)C(=O)CCC(=O)NCCC(=O)NCCC(=O)NCCC(=O)NCCC(=O)NCCC(=O)NCCC(=O)NCCC(=O)N[C@H]2CNC(=O)C[C@@H](C(N)=O)NC(=O)CNC(=O)[C@H](Cc3ccccc3)NC(=O)[C@H](C(C)C)NC(=O)[C@H](CCCNC(=N)N)NC(=O)[C@H](Cc3ccccc3)NC(=O)[C@H](C(C)C)NC2=O)C[C@H]2O[C@]1(C)n1c3ccccc3c3c4c(c5c6ccccc6n2c5c31)C(=O)NC4 ({Staurosporine-Suc-βAla-βAla-βAla-βAla-βAla-βAla-βAla}-[Dap]VFRVFGD-NH2; lactam 1-8)
